# According to ChEMBL document CHEMBL2021835 (J Med Chem, 2012):
# Calls of active or inactive are those of the source. The rule behind the calls is not given here.
# Columns and labels:
# [1] = target: T1, Signal transducer and activator of transcription 5A (Homo sapiens) (UniProt P42229); test: Inhibition of STAT5-mediated C-MYC expression in human K562 cells at 40 uM after 6 hrs by RT-PCR analysis; type: cell-based
# T1 sequence (whole entry): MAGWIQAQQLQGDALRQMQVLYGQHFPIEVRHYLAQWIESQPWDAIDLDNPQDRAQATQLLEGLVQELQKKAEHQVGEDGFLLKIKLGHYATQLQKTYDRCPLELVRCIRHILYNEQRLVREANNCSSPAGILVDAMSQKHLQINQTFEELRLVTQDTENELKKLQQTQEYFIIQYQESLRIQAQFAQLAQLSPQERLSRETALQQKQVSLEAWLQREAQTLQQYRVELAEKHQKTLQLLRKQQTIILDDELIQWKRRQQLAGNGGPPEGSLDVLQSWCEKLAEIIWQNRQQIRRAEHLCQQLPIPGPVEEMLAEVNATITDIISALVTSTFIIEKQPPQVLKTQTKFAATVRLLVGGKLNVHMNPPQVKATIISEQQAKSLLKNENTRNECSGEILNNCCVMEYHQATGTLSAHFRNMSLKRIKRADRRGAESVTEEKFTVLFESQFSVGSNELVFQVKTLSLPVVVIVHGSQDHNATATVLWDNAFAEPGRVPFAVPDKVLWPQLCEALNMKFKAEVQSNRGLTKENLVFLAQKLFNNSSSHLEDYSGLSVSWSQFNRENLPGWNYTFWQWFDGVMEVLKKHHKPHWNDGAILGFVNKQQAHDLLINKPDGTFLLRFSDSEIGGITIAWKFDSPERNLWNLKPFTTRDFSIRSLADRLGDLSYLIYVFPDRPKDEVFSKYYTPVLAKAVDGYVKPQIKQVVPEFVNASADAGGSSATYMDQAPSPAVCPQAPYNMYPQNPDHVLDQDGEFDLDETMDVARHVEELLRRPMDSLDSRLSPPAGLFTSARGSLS
# Procedure, shortened: (§1)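 K562 cells were treated at 40 μM for 6 h. Transcript levels of the STAT5 target genes were measured by RT-PCR.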
# [2] = target: T1, Signal transducer and activator of transcription 5A (Homo sapiens); test: Inhibition of STAT5-mediated cyclin D2 expression in human K562 cells at 40 uM after 6 hrs by RT-PCR analysis; type: cell-based; procedure, shortened: as §1
# MV4-11 = test: Cytotoxicity against human MV4-11 cells expressing STAT5 after 48 hrs by alamar blue fluorescent staining; type: functional, cell-based; details: MV4-11, 48 h
# Procedure, shortened: (§2)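 Cells seeded at 1 × 10^5 in exponential growth and treated at 10, 20 and 40 μM. Viability was read by Alamar Blue fluorescence daily over 3 consecutive days.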
# [3] = target: Signal transducer and activator of transcription 3 (Homo sapiens, UniProt P40763); test: Displacement of fluorescein-labeled phosphotyrosine-peptide derived from the interleukin-6 receptor subunit gp130 from the STAT3 after 15 mins by fluorescent polarization assay
# Signal transducer and activator of transcription 3, sequence (P40763 whole entry): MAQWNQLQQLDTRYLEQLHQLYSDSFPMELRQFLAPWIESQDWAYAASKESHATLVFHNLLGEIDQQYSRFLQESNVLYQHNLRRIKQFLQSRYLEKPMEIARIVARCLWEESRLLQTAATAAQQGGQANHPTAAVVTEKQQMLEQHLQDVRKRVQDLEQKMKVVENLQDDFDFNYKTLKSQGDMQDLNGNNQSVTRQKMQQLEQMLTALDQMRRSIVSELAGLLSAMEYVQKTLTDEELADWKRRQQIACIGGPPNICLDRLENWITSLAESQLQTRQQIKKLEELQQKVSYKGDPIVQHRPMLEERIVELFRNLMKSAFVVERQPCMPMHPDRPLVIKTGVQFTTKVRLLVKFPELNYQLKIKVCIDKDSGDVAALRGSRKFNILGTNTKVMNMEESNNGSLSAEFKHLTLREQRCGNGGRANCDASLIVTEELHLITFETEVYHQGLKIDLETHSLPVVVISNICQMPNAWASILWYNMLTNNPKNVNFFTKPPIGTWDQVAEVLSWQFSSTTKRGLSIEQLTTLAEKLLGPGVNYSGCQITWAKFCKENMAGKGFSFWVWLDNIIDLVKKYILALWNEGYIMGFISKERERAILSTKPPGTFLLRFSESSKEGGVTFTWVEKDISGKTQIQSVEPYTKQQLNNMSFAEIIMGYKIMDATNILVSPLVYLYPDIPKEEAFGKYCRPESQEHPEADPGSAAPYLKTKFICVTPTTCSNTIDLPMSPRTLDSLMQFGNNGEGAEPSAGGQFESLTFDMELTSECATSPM
# Procedure, shortened: (§3)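 Competitive FP binding assay in 50 mM NaCl, 10 mM Hepes pH 7.5, 1 mM EDTA, 2 mM DTT with 5% DMSO final. Inhibitor was tested at 200 to 0.2 μM final against 10 nM fluorescent probe, incubated 15 min. Polarization vs concentration was fitted to a standard dose-response curve.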
# K562 = test: Cytotoxicity against human K562 cells expressing STAT5 after 48 hrs by alamar blue fluorescent staining; type: functional, cell-based; details: K562, 48 h; procedure, shortened: as §2
# [4] = target: T1, Signal transducer and activator of transcription 5A (Homo sapiens); test: Inhibition of STAT5-mediated MCL-1 expression in human K562 cells at 40 uM after 6 hrs by RT-PCR analysis; type: cell-based; procedure, shortened: as §1
# [5] = target: T2, Signal transducer and activator of transcription 5B (Homo sapiens, UniProt P51692); test: Displacement of 5-carboxyfluorescein-labeled GpYLVLDKW from the STAT5b-SH2 domain after 15 mins by fluorescent polarization assay
# T2 sequence (P51692 whole entry): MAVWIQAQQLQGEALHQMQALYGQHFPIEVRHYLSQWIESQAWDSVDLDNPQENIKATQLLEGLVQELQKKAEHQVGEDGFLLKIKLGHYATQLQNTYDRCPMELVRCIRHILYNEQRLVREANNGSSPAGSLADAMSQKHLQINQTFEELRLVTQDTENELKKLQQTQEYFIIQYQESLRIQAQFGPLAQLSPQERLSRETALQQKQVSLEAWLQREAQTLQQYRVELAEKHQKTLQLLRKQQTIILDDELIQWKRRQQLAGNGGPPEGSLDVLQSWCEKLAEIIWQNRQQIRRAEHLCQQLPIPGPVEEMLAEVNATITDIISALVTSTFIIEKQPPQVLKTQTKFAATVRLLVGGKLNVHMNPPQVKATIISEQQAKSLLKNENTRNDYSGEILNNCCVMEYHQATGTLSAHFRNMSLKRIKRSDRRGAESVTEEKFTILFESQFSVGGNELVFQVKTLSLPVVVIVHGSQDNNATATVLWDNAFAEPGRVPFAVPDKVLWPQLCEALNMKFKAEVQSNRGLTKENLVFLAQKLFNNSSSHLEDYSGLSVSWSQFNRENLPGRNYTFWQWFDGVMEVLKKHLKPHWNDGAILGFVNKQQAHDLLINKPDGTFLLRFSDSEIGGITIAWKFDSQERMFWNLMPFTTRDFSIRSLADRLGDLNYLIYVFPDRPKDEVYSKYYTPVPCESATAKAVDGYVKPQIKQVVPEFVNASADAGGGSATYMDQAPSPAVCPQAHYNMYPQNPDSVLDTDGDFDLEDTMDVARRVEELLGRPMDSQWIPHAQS
# Procedure, shortened: as §3, with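 “final. Protein final concentrations were STAT1 120 nM, STAT3 150 nM and STAT5 105 nM.” for “final.”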
# [6] = target: T3, Signal transducer and activator of transcription 1-alpha/beta (Homo sapiens, UniProt P42224); test: Displacement of fluorescent probe from the STAT1 after 15 mins by fluorescent polarization assay
# T3 sequence (P42224 whole entry): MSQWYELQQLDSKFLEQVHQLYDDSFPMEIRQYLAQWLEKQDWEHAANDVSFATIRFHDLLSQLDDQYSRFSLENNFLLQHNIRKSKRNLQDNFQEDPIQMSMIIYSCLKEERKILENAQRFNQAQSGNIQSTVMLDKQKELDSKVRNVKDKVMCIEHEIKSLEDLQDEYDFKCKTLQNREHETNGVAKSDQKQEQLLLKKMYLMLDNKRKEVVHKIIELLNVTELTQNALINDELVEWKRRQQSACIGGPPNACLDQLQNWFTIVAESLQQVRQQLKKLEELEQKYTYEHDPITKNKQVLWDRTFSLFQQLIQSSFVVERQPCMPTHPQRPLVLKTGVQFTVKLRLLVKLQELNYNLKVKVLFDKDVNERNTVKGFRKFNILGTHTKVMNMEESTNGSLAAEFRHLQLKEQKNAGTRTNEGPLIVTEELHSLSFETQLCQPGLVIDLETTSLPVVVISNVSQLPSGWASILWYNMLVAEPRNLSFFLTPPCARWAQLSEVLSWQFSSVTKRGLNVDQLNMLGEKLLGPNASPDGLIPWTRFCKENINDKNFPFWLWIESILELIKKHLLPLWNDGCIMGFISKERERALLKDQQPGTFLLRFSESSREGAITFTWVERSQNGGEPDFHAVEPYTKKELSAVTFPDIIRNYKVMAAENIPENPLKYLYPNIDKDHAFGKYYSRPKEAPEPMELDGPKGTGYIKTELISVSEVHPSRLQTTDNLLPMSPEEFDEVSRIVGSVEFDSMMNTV
# [7] = target: T1, Signal transducer and activator of transcription 5A (Homo sapiens); test: Inhibition of STAT5-mediated cyclin D1 expression in human K562 cells at 40 uM after 6 hrs by RT-PCR analysis; type: cell-based; procedure, shortened: as §1
Compound,inhibition [1],inhibition [2],Ki [3],inhibition [4],Ki [5],Ki [6],inhibition [7],IC50 (MV4-11),IC50 (K562)
COC(=O)c1cccc(-c2ccc(-c3ccc(CN(C(=O)CN(C)S(=O)(=O)c4ccc(C)cc4)c4ccc(C(=O)O)c(O)c4)cc3)cc2)c1,Active,Active,2.8 µM,Active,3.8 µM,3.2 µM,Active,24 µM,24 µM
CN(CC(=O)N(Cc1ccc(C2CCCCC2)cc1)c1ccc(C(=O)O)c(O)c1)S(=O)(=O)c1ccc(Cl)cc1,Active,Active,,Active,7.9 µM,22 µM,Active,,
Cc1ccc(S(=O)(=O)N(C)CC(=O)N(Cc2ccc(C3CCN(c4ccc(C(N)=O)cc4)CC3)cc2)c2ccc(C(=O)O)c(O)c2)cc1,,,17.6 µM,,10.1 µM,27.8 µM,,,

# The next lines start with results.
inhibition [1],inhibition [2],Ki [3],inhibition [4],Ki [5],Ki [6],inhibition [7],Compound,IC50 (MV4-11),IC50 (K562)
,,8.4 µM,,,> 25 µM,,Cc1ccc(S(=O)(=O)N(C)CC(=O)N(Cc2ccc(C3CCN(c4ccc(C#N)cc4)CC3)cc2)c2ccc(C(=O)O)c(O)c2)cc1,,
,,,,> 25 µM,> 25 µM,,Cc1ccc(S(=O)(=O)N(C)CC(=O)N(Cc2ccc(C3CCCCC3)cc2)c2ccc(C(=O)O)c(O)c2)cc1,,
